The values below come from ChEMBL document CHEMBL1147803, “2,5-Disubstituted pyrrolidine carboxylates as potent, orally active sphingosine-1-phosphate (S1P) receptor agonists” (Bioorg Med Chem Lett, 2006).

Active and inactive are the calls of the source. A value given as a limit tells only on which side of the number the result lay.

A word on the IC50: it is the point on the concentration scale where inhibition reaches its midpoint. Low readings indicate higher potency, high ones lower potency. The half-life is the time needed for the level to fall by half in the phase considered. A low value points to rapid decline. As usually defined, the bioavailability is the share of a dose that reaches the circulation, judged against a reference dose that is usually intravenous. Read a low bioavailability as poor availability. As a reminder, the ED50 is the dose at which the effect has come halfway, by size or by number of responders. Low values mean an effect at a small dose, high ones a need for a large dose.

Data set [1] in a line: Plasma clearance in Sprague-Dawley rat at 1 mg/kg, iv or 2 mg/kg, po. In kind it is ADME, organism-based.
Data set [2] has as its system Mus musculus. As to the kind of experiment: Lowering of peripheral blood lymphocytes in mouse at 10 mg/kg. In kind it is functional, organism-based. On the set-up: dose 10 mg/kg. Summed up:
(§1)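 Mice were dosed orally, and circulating peripheral blood lymphocytes were counted 3 h after administration.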

In data set [3] the target is T1, Sphingosine 1-phosphate receptor 4 (Homo sapiens, UniProt O95977).
T1 sequence (O95977 whole entry): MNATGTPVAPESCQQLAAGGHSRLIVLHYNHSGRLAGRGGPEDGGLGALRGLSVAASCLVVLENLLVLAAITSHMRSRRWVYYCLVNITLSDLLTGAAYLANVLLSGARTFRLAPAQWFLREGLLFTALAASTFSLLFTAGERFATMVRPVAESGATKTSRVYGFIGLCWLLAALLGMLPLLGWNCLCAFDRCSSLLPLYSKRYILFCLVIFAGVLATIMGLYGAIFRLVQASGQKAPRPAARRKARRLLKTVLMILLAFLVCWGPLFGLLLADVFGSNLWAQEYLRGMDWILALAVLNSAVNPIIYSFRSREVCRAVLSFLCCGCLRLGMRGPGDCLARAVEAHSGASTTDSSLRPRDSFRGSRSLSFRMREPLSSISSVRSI
As to the kind of experiment: Displacement of [33P]S1P from S1P4 expressed in CHO cells. The format is cell-based. Summed up:
(§2)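 Competitive radioligand binding with [33P]S1P on membranes from CHO cells expressing each of the five S1P receptor subtypes (S1P1–5).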

Data set [4] addresses T2, Sphingosine 1-phosphate receptor 5 (Homo sapiens, UniProt Q9H228). As to the kind of experiment: Displacement of [33P]S1P from S1P5 expressed in CHO cells. The format is cell-based. Summed up:
as §2

Data set [5] is described as follows: Half life in Sprague-Dawley rat at 1 mg/kg, iv or 2 mg/kg, po. The format is ADME, organism-based. The note with it: in vivo.
The nature of data set [6]: Volume of distribution in Sprague-Dawley rat at 1 mg/kg, iv or 2 mg/kg, po. In kind it is ADME, organism-based. To be noted: in vivo, read-out: Vdss.
Data set [7] deals with Sphingosine 1-phosphate receptor 2 (Homo sapiens, UniProt O95136). Briefly: Displacement of [33P]S1P from S1P2 expressed in CHO cells. The format is cell-based. An outline of the steps:
as §2

Data set [8] addresses T3, Sphingosine 1-phosphate receptor 1 (Homo sapiens, UniProt P21453). Briefly: Displacement of [33P]S1P from S1P1 expressed in CHO cells. The format is cell-based. Summed up: as §2
The target of data set [9] is T4, Sphingosine 1-phosphate receptor 3 (Homo sapiens, UniProt Q99500). Briefly: Activity at S1P3 receptor by [35S]GTP-gammaS binding assay. In kind it is functional. The note with it: filed as agonist. (In general: GTPγS is a poorly hydrolysed GTP analogue; its binding reports G protein activation.)
In data set [10] the target is T3, Sphingosine 1-phosphate receptor 1. Briefly: Activity at S1P1 receptor by [35S]GTP-gammaS binding assay. The format is functional. The note with it: filed as agonist.
The nature of data set [11]: Bioavailability in Sprague-Dawley rat at 1 mg/kg, iv and 2 mg/kg, po. The format is ADME, organism-based. The note with it: in vivo.
In data set [12] the target is T2, Sphingosine 1-phosphate receptor 5. As to the kind of experiment: Activity at S1P5 receptor by [35S]GTP-gammaS binding assay. The format is functional. To be noted: filed as agonist.
In data set [13] the target is T4, Sphingosine 1-phosphate receptor 3. Briefly: Displacement of [33P]S1P from S1P3 expressed in CHO cells. The format is cell-based. Summed up:
as §2

For data set [14], the species on record is Mus musculus. As to the kind of experiment: Lowering of peripheral blood lymphocytes in mouse. In kind it is functional. Summed up:
as §1

T4 sequence (Q99500 whole entry): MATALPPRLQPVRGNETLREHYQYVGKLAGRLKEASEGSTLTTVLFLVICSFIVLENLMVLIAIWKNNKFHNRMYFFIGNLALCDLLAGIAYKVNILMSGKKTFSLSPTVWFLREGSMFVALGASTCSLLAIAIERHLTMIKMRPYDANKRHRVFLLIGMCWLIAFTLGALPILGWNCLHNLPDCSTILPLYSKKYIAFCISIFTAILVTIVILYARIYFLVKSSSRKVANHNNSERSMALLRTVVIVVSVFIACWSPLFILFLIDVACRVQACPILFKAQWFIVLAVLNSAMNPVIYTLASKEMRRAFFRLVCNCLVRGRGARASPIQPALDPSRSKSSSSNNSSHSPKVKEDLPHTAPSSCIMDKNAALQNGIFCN
T2 sequence (Q9H228 whole entry): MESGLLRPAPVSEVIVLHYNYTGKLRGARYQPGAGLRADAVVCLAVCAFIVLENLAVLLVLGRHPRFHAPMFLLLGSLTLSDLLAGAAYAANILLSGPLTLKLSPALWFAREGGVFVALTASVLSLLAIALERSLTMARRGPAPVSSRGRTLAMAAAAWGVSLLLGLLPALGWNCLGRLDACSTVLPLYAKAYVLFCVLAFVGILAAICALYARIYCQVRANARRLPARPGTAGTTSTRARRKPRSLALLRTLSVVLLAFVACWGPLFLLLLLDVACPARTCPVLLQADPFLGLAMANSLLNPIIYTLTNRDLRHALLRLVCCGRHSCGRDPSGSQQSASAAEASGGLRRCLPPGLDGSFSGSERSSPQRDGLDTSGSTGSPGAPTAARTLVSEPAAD
Sphingosine 1-phosphate receptor 2, sequence (O95136 whole entry): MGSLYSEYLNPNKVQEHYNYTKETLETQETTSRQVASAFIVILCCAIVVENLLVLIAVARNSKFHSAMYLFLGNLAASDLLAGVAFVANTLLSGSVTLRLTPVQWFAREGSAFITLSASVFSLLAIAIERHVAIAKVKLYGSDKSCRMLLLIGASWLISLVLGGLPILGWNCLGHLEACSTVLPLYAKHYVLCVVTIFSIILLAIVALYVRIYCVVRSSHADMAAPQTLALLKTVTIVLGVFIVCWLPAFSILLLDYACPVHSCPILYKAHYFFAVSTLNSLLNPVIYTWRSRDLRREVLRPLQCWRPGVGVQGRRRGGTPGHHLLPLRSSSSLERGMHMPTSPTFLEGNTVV
T3 sequence (P21453 whole entry): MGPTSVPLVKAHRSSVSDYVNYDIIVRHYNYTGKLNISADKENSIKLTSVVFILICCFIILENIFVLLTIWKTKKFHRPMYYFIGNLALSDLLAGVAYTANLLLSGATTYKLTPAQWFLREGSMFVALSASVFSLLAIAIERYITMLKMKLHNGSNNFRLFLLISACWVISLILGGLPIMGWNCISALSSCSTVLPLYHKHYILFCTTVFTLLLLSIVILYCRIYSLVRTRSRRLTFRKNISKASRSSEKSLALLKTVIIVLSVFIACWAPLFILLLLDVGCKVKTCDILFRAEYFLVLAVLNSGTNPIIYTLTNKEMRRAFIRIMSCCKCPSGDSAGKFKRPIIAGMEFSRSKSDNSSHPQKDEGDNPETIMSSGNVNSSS

Regarding `CC(C)Cc1ccc(-c2nc(-c3ccc([C@H]4CC[C@@H](CC(=O)O)N4)cc3)no2)cc1` (racemic), in [1], the clearance was determined as 6.6 mL/min/kg. In the data set on Mus musculus [2], the result was Active. Further, the IC50 in data set [3] was 1000 nM; in [4] it was 200 nM; in [7] it was greater than 10000 nM; in data set [8], 3.3 nM; in data set [13], greater than 10000 nM. In addition, the half-life in data set [5] is 4.1 h. Further, the Vd in [6] is 2.9 L/kg. Further, the Activity result in data set [9], in data set [10] and in data set [12] was “Agonist” in each case. This molecule showed a bioavailability in [11] of 48%.

Turning to `O=C(O)C[C@@H]1CC[C@H](c2ccc(-c3noc(-c4ccc([C@@H]5CCC(F)(F)C5)cc4)n3)cc2)N1` (stereo in doubt; form 1) [listing 1 of 2 here], the Activity entry in data set [9], in [10] and in [12] was “Agonist” in each case.

For `O=C(O)C[C@@H]1CC[C@H](c2ccc(-c3noc(-c4ccc([C@@H]5CCC(F)(F)C5)cc4)n3)cc2)N1` (stereo in doubt; form 1) [listing 2 of 2 here], the half-inhibitory concentration (IC50) in data set [3] was 1500 nM; in data set [4] it was 19 nM; in data set [7] (cho) it was greater than 10000 nM; in data set [8], 2.9 nM; in data set [13], 7800 nM.

With `CC(C)Cc1ccc(-c2nc(-c3ccc([C@@H]4CC[C@@H](C(=O)O)N4)cc3)no2)cc1` (racemic), the half-maximal inhibitory concentration (IC50) is 300 nM in data set [3]; 180 nM in [4]; greater than 10000 nM in data set [7]; 17 nM in data set [8]; 10000 nM in data set [13]. The Activity entry in [9], in data set [10] and in data set [12] was “Agonist” each time.

As for `O=C(O)C[C@@H]1CC[C@H](c2ccc(-c3noc(-c4ccc([C@@H]5CCC(F)(F)C5)cc4)n3)cc2)N1` (racemic) [listing 1 of 2 here], the Activity result in [9], in [10] and in data set [12] was “Agonist” in each case.

Take `O=C(O)C[C@@H]1CC[C@H](c2ccc(-c3noc(-c4ccc([C@@H]5CCC(F)(F)C5)cc4)n3)cc2)N1` (racemic) [listing 2 of 2 here]: the IC50 is 570 nM in [3]; 13 nM in data set [4]; greater than 10000 nM in [7] (cho); 1.2 nM in data set [8]; 2500 nM in data set [13].

Consider `CC(C)Cc1ccc(-c2nc(-c3ccc([C@H]4CC[C@@H](CCC(=O)O)N4)cc3)no2)cc1` (racemic), for which the half-maximal inhibitory concentration (IC50) in data set [3] was 540 nM; in data set [4], 30 nM; in data set [7], greater than 10000 nM; in data set [8] it was 4.5 nM; in data set [13] it was greater than 10000 nM. For the same molecule, the Activity entry in data set [9], in data set [10] and in data set [12] was “Agonist” in each case.

`O=C(O)C[C@@H]1CC[C@H](c2ccc(-c3noc(-c4ccc([C@@H]5CCC(F)(F)C5)cc4)n3)cc2)N1` (stereo in doubt; form 2) [listing 1 of 2 here]: the Activity entry in data set [9], in data set [10] and in data set [12] was “Agonist” throughout.

In the case of `CC(C)Cc1ccc(-c2nc(-c3ccc([C@@H]4CC[C@@H](CCC(=O)O)N4)cc3)no2)cc1` (racemic), the 50% inhibitory concentration (IC50) in [3] was 630 nM; in [4] it was 80 nM; in data set [7], greater than 10000 nM; in data set [8], 5.7 nM; in data set [13], 6700 nM. The Activity result in [9], in data set [10] and in [12] was “Agonist” in each case.

In [1], `CC(C)Cc1ccc(-c2nc(-c3ccc([C@@H]4CC[C@@H](CC(=O)O)N4)cc3)no2)cc1` (racemic) gave a clearance of 8.4 mL/min/kg. Further, in the data set with Mus musculus [2], the result was Active. Also, the 50% inhibitory concentration (IC50) in data set [3] was 700 nM; in data set [4], 100 nM; in [7], greater than 10000 nM; in [8] it was 8 nM; in data set [13], greater than 10000 nM. The half-life in data set [5] is 3.5 h. The Vd in [6] is 3 L/kg. For the same molecule, the Activity entry in data set [9], in data set [10] and in [12] was “Agonist” throughout. The same molecule came in with a bioavailability in data set [11] of 40%.

Consider `O=C(O)C[C@@H]1CC[C@H](c2ccc(-c3noc(-c4ccc(C5CCCC5)cc4F)n3)cc2)N1` (racemic), for which the IC50 in data set [3] was 1400 nM; in data set [4], 60 nM; in data set [7] it was greater than 10000 nM; in data set [8] it was 2.7 nM; in [13], greater than 10000 nM. Further, the Activity entry in [9], in data set [10] and in [12] was “Agonist” in each case.

As to `O=C(O)C[C@@H]1CC[C@H](c2ccc(-c3noc(-c4ccc(C5CCCCC5)cc4)n3)cc2)N1` (racemic), the IC50 is 350 nM in data set [3]; 20 nM in data set [4]; greater than 10000 nM in data set [7]; 0.7 nM in [8]; 1700 nM in data set [13]. The Activity result in data set [9], in data set [10] and in [12] was “Agonist” throughout.

For the molecule `O=C(O)C[C@@H]1CC[C@H](c2ccc(-c3noc(-c4ccc([C@@H]5CCC(F)(F)C5)cc4)n3)cc2)N1` (stereo in doubt; form 2) [listing 2 of 2 here], the clearance in [1] was determined as 9.7 mL/min/kg. The concentration for half-maximal inhibition (IC50) is 720 nM in [3]; 15 nM in data set [4]; greater than 10000 nM in data set [7]; 0.64 nM in [8]; 3800 nM in [13]. In data set [5], this molecule gave a half-life of 2.2 h. In addition, in data set [6], the Vd is 2.3 L/kg. In data set [11], the bioavailability came to 48%. The same molecule displayed an ED50 in the data set filed under Mus musculus [14] of 0.3 mg/kg.

Consider `O=C(O)C[C@@H]1CC[C@H](c2ccc(-c3noc(-c4ccc(C5CCCC5)c(F)c4)n3)cc2)N1` (racemic), for which the 50% inhibitory concentration (IC50) is 2100 nM in data set [3]; 30 nM in data set [4]; greater than 10000 nM in [7]; 2 nM in data set [8]; 7600 nM in [13]. In addition, the Activity entry in data set [9], in [10] and in [12] was “Agonist” in each case.

Regarding `CC(C)Cc1ccc(-c2nc(-c3ccc([C@H]4CC[C@@H](C(=O)O)N4)cc3)no2)cc1` (racemic), the IC50 in data set [3] was 1000 nM; in data set [4], 1280 nM; in data set [7], greater than 10000 nM; in data set [8] it was 75 nM; in [13], greater than 10000 nM. Further, the Activity entry in [9], in data set [10] and in data set [12] was “Agonist” throughout.

Take `O=C(O)C[C@@H]1CC[C@H](c2ccc(-c3noc(-c4ccc([C@H]5CCC(F)(F)C5)cc4)n3)cc2)N1` (racemic): the IC50 in data set [3] was 720 nM; in data set [4], 16 nM; in [7] it was greater than 10000 nM; in [8] it was 0.8 nM; in data set [13], 2200 nM. The Activity result in data set [9], in data set [10] and in [12] was “Agonist” each time.
